Experimental data published in ChEMBL document CHEMBL1138829, “Conformationally constrained analogues of diacylglycerol. 21. A solid-phase method of synthesis of diacylglycerol lactones as a prelude to a combinatorial approach for the synthesis of protein kinase C isozyme-specific ligands” (J Med Chem, 2004).

Experiments:
[1] = Partition coefficient (logP); assay type: physicochemical; settings: octanol/water
[2] = molecular target: T1, Protein kinase C alpha type (Homo sapiens, UniProt P17252); assay: (§1) Displacement of [20-3H]phorbol-12,13-dibutyrate (PDBu) from a recombinant protein kinase C alpha with phosphatidylserine
Method in brief: (§2)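 Competition binding against [20-3H]PDBu using intact recombinant single isozyme PKC-alpha in presence of phosphatidylserine; tested as crude resin-cleaved and purified samples. ID50 obtained by least-squares fit of theoretical sigmoidal competition curve; Ki calculated from ID50 via standard relationship.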

[3] = molecular target: T1, Protein kinase C alpha type; assay: as §1; method in brief: as §2; remark: listed apart in the source
[4] = molecular target: T1, Protein kinase C alpha type; assay: as §1; method in brief: as §2; remark: listed apart in the source

Row | Compound | logP [1] | Ki [2] [µM] | Ki [3] [µM] | Ki [4] [µM]
1 | CCCCCCCCC/C=C1/CC(CO)(COC(=O)Cc2ccccc2)OC1=O (configuration not stated) | 5.1 | 0.0438 | 0.0925 | 
2 | CCCCCCCC/C=C1/CC(CO)(COC(=O)c2ccccc2)OC1=O (configuration not stated) | 4.36 | 0.0257 |  | 0.0456
3 | CCCCCCCC/C=C1/CC(CO)(COC(=O)c2ccc(-c3ccccc3)cc2)OC1=O (configuration not stated) | 6.12 | 0.028 |  | 0.0418
4 | O=C1OC(CO)(COC(=O)c2ccccc2)C/C1=C/c1ccc(-c2ccccc2)cc1 (configuration not stated) | 3.9 | 0.0141 |  | 0.041
5 | O=C(Cc1ccccc1)OCC1(CO)C/C(=C/c2ccc(-c3ccccc3)cc2)C(=O)O1 (configuration not stated) | 4.15 | 0.048 |  | 0.152
6 | O=C1OC(CO)(COC(=O)c2ccc(-c3ccccc3)cc2)C/C1=C/c1ccc(-c2ccccc2)cc1 (configuration not stated) | 5.66 | 0.0227 |  | 0.0839
7 | CCCCCCCC/C=C1/CC(CO)(COC(=O)Cc2ccccc2)OC1=O (configuration not stated) | 4.61 | 0.0433 |  | 0.145
8 | CCCCCCCCC/C=C1/CC(CO)(COC(=O)c2ccccc2)OC1=O (configuration not stated) | 4.85 | 0.0203 | 0.037 | 
9 | CCCCCCCCC/C=C1/CC(CO)(COC(=O)c2ccc(-c3ccccc3)cc2)OC1=O (configuration not stated) | 6.61 | 0.0191 | 0.0524 | 
